Bioassay records: PubChem BioAssay, several laboratories
Most compounds without a hit are left out; they make up all but 2% or so of the library.
PKA-R1A activ: activators of PKA-R1A holoenzyme, primary screen, biochemical, fluorescence polarization, Cy5-IP20, bovine R1A, mouse PKAc; PKA-R1A dissociation; scaled: DMSO 0%, 113 µM cGMP 100%; AID 504707, 2011; 340,000 compounds, 0.083% hits; cAMP-dependent protein kinase type I-alpha regulatory subunit (Bos taurus) + …; activation, % at 11.4 µM;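 active means percent activation above the mean of all tested compounds plus 3 SD, cut at about 19% in these data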;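 further: higher means more PKAc released from R1A so a rise in polarization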
PKA-R2B act: activators of PKA-R2B holoenzyme, primary screen, biochemical, fluorescence polarization, Cy5-IP20, human; PKA-R2B holoenzyme dissociation; R2B truncated from residue 108, S112A mutant; 0% DMSO only, 100% 113 µM cGMP; activation, % at 11.4 µM; 340,000 compounds, 0.079% hits; cAMP-dependent protein kinase catalytic subunit beta (Homo sapiens) + cAMP-dependent …; AID 504700, 2011;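 active means activation above a cutoff set at the mean over all compounds plus 3 SD, cut at about 18% in these data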;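 further: higher means more holoenzyme dissociation and a rise in polarization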
Target sequence (P31323 whole entry, looked up, other chains not shown, the tested form may be a part): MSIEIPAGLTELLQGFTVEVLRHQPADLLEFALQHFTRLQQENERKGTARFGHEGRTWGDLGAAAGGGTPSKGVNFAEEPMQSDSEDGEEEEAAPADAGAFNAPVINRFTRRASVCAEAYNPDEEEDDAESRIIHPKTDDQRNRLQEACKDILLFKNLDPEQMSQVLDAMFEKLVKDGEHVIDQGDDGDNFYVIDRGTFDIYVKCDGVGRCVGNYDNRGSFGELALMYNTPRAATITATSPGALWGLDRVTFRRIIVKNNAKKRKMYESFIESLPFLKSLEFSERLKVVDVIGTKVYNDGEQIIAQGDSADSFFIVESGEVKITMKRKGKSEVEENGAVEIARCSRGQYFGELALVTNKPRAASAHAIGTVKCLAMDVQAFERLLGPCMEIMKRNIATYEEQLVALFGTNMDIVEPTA
NTR1 agonist: agonists of human NTR1, primary screen, imaging, U2OS cells, beta-arrestin-GFP, high content. AID 493036, 2011. activation, % at 20 µM. NTR1-U2OS beta-arrestin-GFP spot imaging, agonist mode. 330,000 compounds, 0.17% hits;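 active means activation at or above 40% of the spot to cytoplasm intensity ratio, with at least 20 cells analyzed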
dFosB act-1: activators of delta FosB homodimer, primary screen, biochemical, fluorescence polarization, TAMRA-CDK5 oligo, single point. Protein FosB (Mus musculus), P13346. activation, % at 25 µM. purified delta FosB; percent of positive-control signal above neutral wells. 340,000 compounds, 0.99% hits;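 active means mean activation above about 17%, with every replicate also reaching it, limit read from the data, passing the limit was not always enough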
CAL PDZ FP-1: CAL PDZ peptide-binding inhibitors, primary screen, biochemical, fluorescence polarization, Cer-tagged CAL PDZ, HTS; AID 504414, 2011; purified CAL PDZ, TMR-peptide fluorescence polarization, 1 h; 330,000 compounds, 0.02% hits; inhibition, % at 20 µM; Golgi-associated PDZ and coiled-coil motif-containing protein (Homo sapiens), Q9HD26;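 active means highest replicate inhibition of at least 40%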
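Material: tagged CAL PDZ protein CerCALP, purified; buffer or medium: sodium phosphate/NaCl buffer pH 7.4 with TCEP, IgG, Thesit; also added: fluorescent TMR peptide probe; schedule: 1 h incubation at room temperature before polarization reading; technique: fluorescence polarization from S- and P-plane intensities, G-factor corrected; control set: unlabelled peptide and DMSO controls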
CAL PDZ FP-2: untagged CAL PDZ binding inhibitors, primary screen, biochemical, fluorescence polarization, HTS; 300,000 compounds, 0.92% hits; Golgi-associated PDZ and coiled-coil motif-containing protein (Homo sapiens), Q9HD26; purified CAL PDZ, TMR-peptide fluorescence polarization, 1 h; inhibition, % at 24.9 µM; AID 602252, 2012;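 active means mean inhibition of at least 30% with at least half of replicates also reaching 30%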
dFosB act-2: activators of mouse delta FosB DNA binding, confirmation, biochemical, fluorescence polarization, TAMRA-CDK5 oligo, cherry-picked samples. 2,400 tested, under 10 active. activation, % at 24.9 µM. purified delta FosB; normalised: neutral wells 0, positive control 100. shares compounds with dFosB act-1;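 active means highest replicate activation at or above 34% and every replicate reaching that threshold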;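 further: higher polarization means more probe DNA bound by delta FosB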
Each line names hits and unclear results; the compound was inactive in the other large screens (follow-up assays come after a bar, where shown).

OC(CN1CCCCC1)Cn1c2ccccc2c2cc(Br)ccc21 (centres undefined)	dFosB act-1 40 | dFosB act-2 inactive
CN1CCN(C2=Nc3c(Cl)cc(Cl)c4cccc2c34)CC1	dFosB act-1 20 (no result: CAL PDZ FP-2) | dFosB act-2 inactive
CCOC(=O)c1c(NC(=O)COC(=O)CNC(=O)c2ccco2)sc(C)c1C	none
O=C(CSc1nc2nc3c(cc2c(=O)n1-c1ccccc1)CCCC3)Nc1ccccc1	none
O=S(=O)(Nc1ccc(Br)cn1)c1ccc(Cl)s1	none (no result: CAL PDZ FP-2)
COc1ccccc1/C=C/C(=O)NCC(=O)N/N=C/c1cc(Br)ccc1OC	none
Cc1c(Cl)cccc1NS(=O)(=O)c1ccc(-c2ccc(=O)[nH]n2)o1	none
O=C(NCCC(=O)N1CCC2(CC1)NCCc1[nH]cnc12)c1cccc(Cl)c1	none
Cc1ccc(-n2c(SCC(=O)Nc3nccs3)nc3c(c2=O)SCC3)cc1	dFosB act-1 38.2 | dFosB act-2 inactive
COc1ccc(Nc2cc(C)nc3ccc(OC)cc23)cc1	dFosB act-1 34 | dFosB act-2 inactive
Clc1ccc2c(NCc3ccccn3)ccnc2c1	none
Cc1ccc(S(=O)Cc2ccc(C(=O)N3CCN(C(=O)c4ccco4)CC3)o2)cc1 (centres undefined)	none (no result: CAL PDZ FP-2)
Cn1c(=O)c2c(ncn2CC(=O)Nc2nc(-c3ccc(F)c(F)c3)cs2)n(C)c1=O	dFosB act-1 32 | dFosB act-2 inactive
N/C(=N\OC(=O)COc1ccc(Cl)cc1Cl)c1cccnc1	dFosB act-1 24.3 | dFosB act-2 inactive
CCCCCCCCCCOC(=O)Cn1c(COc2ccc(Cl)cc2)[n+](C)c2ccccc21	none
Cc1ccc(NC(=O)CC2=NC(=O)C(CC(=O)Nc3ccccc3F)S2)cc1 (centres undefined)	dFosB act-1 46 | dFosB act-2 inactive
CCOc1ccc(NC(=O)CCC(=O)NNC(=O)Nc2cccc(Cl)c2)cc1	dFosB act-1 33.7 (no result: CAL PDZ FP-2) | dFosB act-2 inactive
O=C(Cc1ccccc1F)Nc1nc(-c2cccnc2)cs1	dFosB act-1 39 | dFosB act-2 inactive
Cc1ccc(NNC(=O)C(O)(c2cccc(C(F)(F)F)c2)c2cccc(C(F)(F)F)c2)cc1	dFosB act-1 77.1 | dFosB act-2 inactive
Cc1cccc(C)c1OCC(O)CN1CCC(CN2C(=O)c3cccc4cccc(c34)C2=O)CC1 (centres undefined)	dFosB act-1 74.0 | dFosB act-2 inactive
CCOC(=O)C1=CN(Cc2ccco2)S(=O)(=O)NC1CC (centres undefined)	none
O=C(NCc1csc(-c2cccs2)n1)Nc1cccc(Cl)c1	dFosB act-1 66 | dFosB act-2 inactive
C[C@H]1CN([C@@H](C)CO)C(=O)c2cccc(NC(=O)Nc3ccc(C(F)(F)F)cc3)c2O[C@@H]1CN(C)S(=O)(=O)c1ccccc1	dFosB act-1 29 | dFosB act-2 inactive
CCOC(=O)c1c(C)[nH]c(C(=O)OCc2csc(CC(=O)Nc3ccccc3C)n2)c1C	none (no result: CAL PDZ FP-2)
Cc1ccc(-c2cc(C(=O)NCc3ccc4c(c3)OCO4)[nH]n2)c(O)c1C	dFosB act-1 21 | dFosB act-2 inactive
Cc1onc(-c2ccccc2)c1C(=O)N1CCN(c2ncccc2C(F)(F)F)CC1	none
Cc1ccccc1NC(=O)c1ccc(F)c(S(=O)(=O)N2CCN(c3ccccn3)CC2)c1	dFosB act-1 19.0 | dFosB act-2 inactive
O=C1NCCN(CC2CCN(CCc3ccc(Cl)c(Cl)c3)CC2)C1=O	none (no result: NTR1 agonist)
NS(=O)(=O)c1ccc(NC(=O)CCCCC(=O)Nc2ccc(S(N)(=O)=O)cc2)cc1	dFosB act-1 53 | dFosB act-2 inactive
CCCCN(CC)CCNC(=S)Nc1ccc2nc(N3CCN(C)CC3)cc(C)c2c1	dFosB act-1 20.8 | dFosB act-2 inactive
CCOc1ccc(NC(=S)N2CCc3cc(OC)c(OC)cc3C2COc2ccc3c(C)cc(=O)oc3c2)cc1 (centres undefined)	dFosB act-1 50.0 | dFosB act-2 inactive
Cc1ccc(N2CC(=O)Nc3c(oc4nc(-c5ccccc5)cc(C)c34)C2=O)cc1	dFosB act-1 23.9 (no result: CAL PDZ FP-2) | dFosB act-2 inactive
CCc1ccc2oc(C(=O)N3CCN(C)CC3)cc(=O)c2c1	none
Cc1ccc(OCC(=O)NNC(=O)c2cc(S(=O)(=O)N(C)C)ccc2N2CCCC2)cc1	none (no result: NTR1 agonist, dFosB act-1, CAL PDZ FP-1, CAL PDZ FP-2)
c1ccc(CSc2nnc(-c3c[nH]c4ccccc34)o2)cc1	dFosB act-1 20 | dFosB act-2 inactive
Cc1cc(C)c(NC(=O)Cn2c(=O)c3cccn3c3ccccc32)c(C)c1	dFosB act-1 39 | dFosB act-2 inactive
CCC(=NNS(=O)(=O)c1ccc(C)cc1)c1ccc(OC)c(C)c1	none (no result: NTR1 agonist, dFosB act-1, CAL PDZ FP-1, CAL PDZ FP-2)
c1ccc(-c2nnc3ccc(N4CCCC4)nn23)cc1	none (no result: CAL PDZ FP-2)
Cc1ccc(C)c(S(=O)(=O)N2CCN(C(=O)/C=C/c3ccco3)CC2)c1	none
CCCCCn1cnnc1SCC(=O)c1c(N)n(C2CC2)c(=O)[nH]c1=O	none
CN(C)C(CNS(=O)(=O)c1ccc2ccccc2c1)c1ccccc1 (centres undefined)	none (no result: CAL PDZ FP-1)
COc1ccccc1COCC(O)CN1CCN(S(=O)(=O)c2cccc(F)c2)CC1 (centres undefined)	none
Cc1ccc(C23CCC(=O)N2C(C(=O)O)CS3)c(C)c1 (centres undefined)	none (no result: CAL PDZ FP-2)
CC(Sc1ccc(Cl)cc1)C(=O)NNC(=O)c1ccccc1O (centres undefined)	none
COc1ccc(C(CNC(=O)c2ccc(OCc3csc(C)n3)cc2)N2CCCC2)cc1 (centres undefined)	none (no result: NTR1 agonist, dFosB act-1, CAL PDZ FP-1, CAL PDZ FP-2)
Cc1ccccc1NC(=O)CN1C(=O)CSc2ccc(S(=O)(=O)N3CCCC3)cc21	none
COc1cc(-c2cc(C(=O)Nc3cccc(C(C)=O)c3)c3ccccc3n2)cc(OC)c1OC	dFosB act-1 28 | dFosB act-2 inactive
O=C(Nc1ccc(Cl)c(Cl)c1)c1ccc(Cn2c(=O)[nH]c3ccsc3c2=O)cc1	dFosB act-1 22 (no result: CAL PDZ FP-2) | dFosB act-2 inactive
COc1cccc(-c2ccc(NC(=O)C3CCCN(CCCn4nc(C)cc4C)C3)cc2)c1 (centres undefined)	dFosB act-1 26.9 | dFosB act-2 inactive
Cc1ccc(S(=O)(=O)N2CCN(C(=O)COC(=O)/C=C/c3ccc([N+](=O)[O-])cc3)CC2)c(C)c1	dFosB act-1 24 | dFosB act-2 inactive
CC(/C=N/NC(=O)COc1ccccc1C)=N\NC(=O)COc1ccccc1C	dFosB act-1 22 | dFosB act-2 inactive
Cc1nc(NC(=O)/C=C/c2ccccc2)sc1C(=O)Nc1ccc(Cl)cc1	dFosB act-1 31 | dFosB act-2 inactive
O=C(NNC(=O)c1ccccc1Cl)c1ccc(-n2cncn2)c([N+](=O)[O-])c1	none
